Screening data (PubChem)
PKD1 inh: inhibitors of human PKD1 kinase, biochemical, fluorescence polarization; actives 0.056% (n = 200,000); PKD1 kinase fluorescence polarization assay; inhibition, % (no concentration beside the values); Serine/threonine-protein kinase D1 (Homo sapiens), Q15139; in the data active = inhibition above about 50%
p97 inhibitor: inhibitors of human p97 ATPase, primary screen, biochemical; Transitional endoplasmic reticulum ATPase (Homo sapiens), P55072; recombinant p97 ATPase, Kinase-Glo ATP luminescence, 3 h; inhibition, % at 8 µM; actives 0.42% (n = 220,000); AID 1481, 2009; in the data active = inhibition above about 15%
Hsp70 act: Hsp70 transcriptional activators, primary screen, cell-based, HeLa, Hsp70 promoter luciferase, luminescence, 10 µM; actives 0.04% (n = 200,000); AID 1203, 2008; activation, % at 10 µM; HeLa Hsp70 promoter luciferase reporter; scaled: vehicle 0, proteasome-inhibitor control 100%;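 active = activation above the mean across all tested compounds plus 3 SD, cutoff set per campaign, cut at about 5.5% in these data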
PP1 inh: PP1-alpha phosphatase inhibitors, primary screen, counter-screen for PP5 inhibitor project, biochemical, fluorescence, OMFP substrate, single point | purified PP1alpha | inhibition, % at 6.7 µM | actives 0.9% (n = 320,000);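 active = inhibition above the mean inhibition of all tested compounds plus 3 SD, computed separately for each screening campaign, cut at about 15% in these data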
PP5 inh: PP5 phosphatase inhibitors, primary screen, biochemical, fluorescence | AID 1987, 2009 | purified PP5c, OMFP substrate fluorescence | actives 0.18% (n = 320,000) | inhibition, % at 6.7 µM | Serine/threonine-protein phosphatase 5 (Homo sapiens), P53041;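 active = inhibition above the campaign's mean inhibition across all tested compounds plus 3 SD, cut at about 9.5% in these data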
Target sequence (P53041 whole entry, looked up): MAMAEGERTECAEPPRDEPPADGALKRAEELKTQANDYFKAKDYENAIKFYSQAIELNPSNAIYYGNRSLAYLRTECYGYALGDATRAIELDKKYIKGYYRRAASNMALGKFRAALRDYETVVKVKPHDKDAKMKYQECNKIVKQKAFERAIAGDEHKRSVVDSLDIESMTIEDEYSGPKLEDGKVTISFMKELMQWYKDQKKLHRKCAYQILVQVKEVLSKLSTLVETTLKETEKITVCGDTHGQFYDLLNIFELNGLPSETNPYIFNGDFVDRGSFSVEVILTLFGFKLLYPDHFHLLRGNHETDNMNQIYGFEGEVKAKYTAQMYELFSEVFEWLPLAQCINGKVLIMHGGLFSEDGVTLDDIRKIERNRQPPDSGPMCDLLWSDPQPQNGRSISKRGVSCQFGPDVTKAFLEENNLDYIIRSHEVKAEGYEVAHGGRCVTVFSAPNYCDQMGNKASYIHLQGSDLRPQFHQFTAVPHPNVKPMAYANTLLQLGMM
RBBP9 inhibitor: human RBBP9 inhibitors, primary screen, biochemical, fluorescence polarization, FP-Rh probe, HTS; actives 0.2% (n = 220,000); AID 1515, 2009; inhibition, % at 7.94 µM; recombinant RBBP9;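 active = inhibition above the campaign mean of all tested compounds plus 3 SD, cut at about 14% in these data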
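Controls: DMSO-treated enzyme wells and wells lacking RBBP9 | Material: RBBP9 protein | Technique: Fluorescence polarization | Replication: Single well per compound, no replicates | Buffer or medium: Tris-NaCl-Pluronic buffer, pH 8.0 | Timing: 30 min compound preincubation, 45 min probe labeling, 25 °C | Read-out basis: Percent inhibition from mP, scaled between DMSO and no-protein wells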
PP1 confirm: PP1 phosphatase inhibitors, confirmation, biochemical, fluorescence, OMFP substrate, triplicate | shares compounds with PP1 inh | purified PP1alpha | inhibition, % at 6.7 µM | actives 52% (n = 1,900);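 active = mean PP1 inhibition above a set limit taken from the earlier primary screen, cut at about 15% in these data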
PP5 counter: PP5 phosphatase inhibition by PP1 hits, confirmation, counter-screen for PP1 inhibitor project, biochemical, fluorescence, triplicate; shares compounds with PP1 inh; purified PP5c, OMFP fluorescence; inhibition, % at 6.7 µM; actives 4% (n = 1,900); AID 2360, 2010;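 active = mean PP5 inhibition over triplicate wells above about 9.5% taken from the earlier PP1 screen, limit read from the data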
Numbers stand for hits; . = inactive; / = no result given. Rows were chosen to be rich in hits. Some 1.5% of all compounds tested hit in one or more screens of this group.

SMILES | PKD1 inh | p97 inhibitor | Hsp70 act | PP1 inh | PP5 inh | RBBP9 inhibitor | PP1 confirm | PP5 counter
CCCCC(=O)N/N=C/c1ccc(-c2ccc([N+](=O)[O-])cc2)o1 | . | . | . | . | . | . | / | /
COc1ccccc1NC(=O)CCCN1C(=O)C2CC=CCC2C1=O (stereo unspecified) | / | / | / | . | . | / | / | /
O=c1c2cc(F)ccc2sn1-c1ccccc1 | / | / | / | . | . | / | / | /
CCN(c1ccccc1)S(=O)(=O)c1ccc(C(=O)Nc2nnc(C3CC3)o2)cc1 | . | . | . | 31 | . | . | 29 | .
O=C(O)c1cc(-c2ccc(Cl)c(Cl)c2)n(-c2ccc(F)cc2)n1 | / | / | / | 52.7 | . | / | 48.8 | .
O=C(Nc1nnc(C2CC2)s1)c1ccc(Cl)c(S(=O)(=O)N2CCc3ccccc3C2)c1 | . | . | . | 20 | . | . | 21 | .
CCOc1ccc(S(=O)(=O)NCCCN2CCOCC2)cc1 | . | . | . | 22.7 | . | . | . | .
Cn1cccc1-c1cc(C(=O)N/N=C/c2cc(Br)ccc2O)[nH]n1 | / | / | / | 21.1 | . | / | 22.5 | .
c1ccc(-c2nc3cc4ccccc4cc3[nH]2)nc1 | . | . | . | 30.1 | . | . | 19.6 | .
Cc1occc1-c1nnc(SCC(=O)Nc2nccs2)n1Cc1ccco1 | . | . | . | 29.7 | . | . | . | .
COCCNC(=O)C1(C(F)(F)F)CC(CCCO)CCCO1 (stereo unspecified) | / | / | / | . | . | / | / | /
O=S(=O)(Nc1nccs1)c1ccc(Br)cc1 | . | . | . | . | . | . | / | /
CCN1CCN(Cc2ccc(NC(=O)c3ccc(C)c(NC(=O)C4=NN(c5ccccc5)C(=O)C4)c3)cc2C(F)(F)F)CC1 | / | / | / | 18.4 | . | / | . | .
COc1ccc(C2=NN(C(=O)CCCC(=O)O)C(c3cn(-c4ccccc4)nc3-c3ccccc3)C2)cc1 (stereo unspecified) | / | . | / | 29 | . | . | 18 | .
COc1ccc2nc(N3C(=O)C(O)=C(C(=O)c4ccco4)C3c3ccccc3OC)sc2c1 (stereo unspecified) | / | / | / | 28.9 | . | / | 20.3 | .
O=C(Cn1c(NCCO)nc2ccccc21)c1ccccc1 | . | . | . | . | . | . | / | /
CC1(c2ccc(Cl)cc2)NC(=O)N(CC(=O)Nc2ccc(N3CCCCC3)cc2)C1=O (stereo unspecified) | / | / | / | 39 | . | / | . | .
O=C(N/N=C\c1ccc(Cl)s1)c1ccc(Cn2cccn2)o1 | . | . | . | . | . | . | / | /
NC(=O)CC(NC(=O)Cc1ccc(Cl)cc1)c1ccc(N2CCC(Cc3ccccc3)CC2)c([N+](=O)[O-])c1 (stereo unspecified) | / | / | / | 22 | . | / | . | .
COc1ccc(CN2C(=O)c3cccnc3C2Nc2ccc(C)cc2)cc1 (stereo unspecified) | . | . | . | . | . | . | / | /
Cc1c(O)c2c(=O)n(-c3ccccc3)c(-c3ccccc3)cc2oc1=O | . | . | . | . | . | . | / | /
Cc1cc(Nc2ccccc2)nc(NCc2ccccc2)n1 | . | . | . | . | . | . | / | /
O=C(Cc1csc(NC(=O)Nc2cccc(Cl)c2)n1)NCc1ccccn1 | / | / | / | . | . | / | / | /
